{"source": "paper PMC3576184", "about": "(Oncology Letters, 2012)", "key": {"rat neutrophils": {"tested_on": "rat neutrophils", "conditions": "through suppression of Akt and PLD activation; cited from earlier work"}, "[1]": {"tested_on": "vascular smooth muscle cells", "conditions": "via inhibition of Ras/MAPK signal pathway; cited from earlier work"}, "[2]": {"test": "Cytotoxicity on normal human PBMCs", "assay_type": "cell-based", "conditions": "normal human peripheral blood mononuclear cells (PBMCs)"}, "HL-60 cells": {"tested_on": "HL-60 cells", "conditions": "cited from earlier work"}, "WEHI-3 cell allograft": {"tested_on": "WEHI-3 cell allograft", "test": "BALB/c mouse WEHI-3 allograft leukemia model", "assay_type": "in vivo, BALB/c mice", "outline": "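30 BALB/c mice (6 weeks, 22–25 g) in five groups: 2-glycofurol vehicle; 1×10^7 WEHI-3 cells i.v.; test compound 100 mg/kg/day i.v. for 7 days; cells plus compound; or cells, then compound for 7 days. Weighed every 7 days; killed with CO2 at day 28, spleen and liver weighed. Blood leukocytes were red-cell-lysed, stained, and read by flow cytometry for surface markers including CD11b and CD45.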"}, "WEHI-3 cells": {"tested_on": "WEHI-3 cells", "test": "MTT viability assay in WEHI-3 cells", "assay_type": "cell-based, murine", "outline": "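WEHI-3 murine myelomonocytic cells were grown in RPMI-1640 with 10% FBS, 2 mM L-glutamine, penicillin and streptomycin at 37°C, 5% CO2. About 2×10^4 cells/well were plated for 24 h. Test compound in DMSO was added at final 0.78–25 μM, with 0.1% DMSO as control. After 24 h, viability was read by MTT across three separate experiments.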"}, "[3]": {"test": "Safety evaluation in BALB/c mice", "assay_type": "in vivo", "conditions": "for BUN (blood urea nitrogen) / Body weight / Liver weight / Spleen weight / sGOT (serum glutamic-oxaloacetic transaminase) / sGPT (serum glutamic-pyruvic transaminase) / ALB (albumin) / LDH (lactate dehydrogenase) / PRO (total protein): mean ± SD, n=6; for ALB (albumin) / LDH (lactate dehydrogenase) / PRO (total protein): blood", "outline": "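30 BALB/c mice in five groups received i.v. PBS, 2-glycofurol solvent, or test compound at 5, 50 or 100 mg/kg/day for 7 days. Mice were killed with CO2 at day 7. Body, liver and spleen weights were recorded. Blood was assayed for LDH, albumin, total protein, sGPT, sGOT and BUN. Spleen and liver went to histopathology. Groups were compared with controls by Student's t-test.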"}, "[4]": {"conditions": "100 mg/kg, flow cytometry, vs leukemia group"}, "[5]": {"conditions": "5 mg/kg i.v. once daily for 7 days"}, "[6]": {"conditions": "50 mg/kg i.v. once daily for 7 days"}, "[7]": {"conditions": "100 mg/kg i.v. once daily for 7 days"}}, "note": "Entries after “also recorded” stand apart in the source; their conditions may differ. Marks after values point to notes of the source that are not given here.", "data": [{"smiles": "O=Cc1ccccc1OCc1ccccc1", "note": "[2-benzyloxybenzaldehyde]", "values": [{"measurement": "superoxide anion generation", "setting": "rat neutrophils", "result": "inhibits superoxide anion generation"}, {"measurement": "effect on cell proliferation", "setting": "[1]", "result": "exhibited antiproliferative effects"}]}, {"smiles": "COc1cccc(COc2ccccc2C=O)c1", "note": "[CCY-1a-E2, 2-[(3-methoxybenzyl)oxy]benzaldehyde]", "values": [{"measurement": "IC50", "setting": "[2]", "result": "> 20", "unit": "µM"}, {"measurement": "apoptosis", "setting": "HL-60 cells", "result": "induced cell apoptosis"}, {"measurement": "cell cycle effect", "setting": "HL-60 cells", "result": "induced G2/M phase arrest"}, {"measurement": "percentage of viable cells", "setting": "HL-60 cells", "result": "decreased the percentage of viable cells"}, {"measurement": "level of CD11b on leukocytes", "setting": "WEHI-3 cell allograft; [4]", "result": "significantly decreased"}, {"measurement": "level of CD45 on leukocytes", "setting": "WEHI-3 cell allograft; [4]", "result": "significantly decreased"}, {"measurement": "Liver weight", "setting": "WEHI-3 cell allograft; 100 mg/kg/day i.v. 7 days, day 28", "result": "significantly different; also recorded: inhibited the spleen and liver growth"}, {"measurement": "body weight vs control mice", "setting": "WEHI-3 cell allograft; CCY-1a-E2 100 mg/kg group (no WEHI-3 cells), i.v. 7 days, up to day 28", "result": "not significantly decreased"}, {"measurement": "infiltration of immature myeloblastic cells into the splenic red pulp (histopathology)", "setting": "WEHI-3 cell allograft; treated leukemic mice vs untreated leukemia group, data not shown", "result": "eliminated"}, {"measurement": "IC50", "setting": "WEHI-3 cells; Mus musculus, WEHI-3, 24 h, read-out: IC50 (cell viability, MTT)", "result": 5, "unit": "µM"}, {"measurement": "percentage of viable cells", "setting": "WEHI-3 cells; WEHI-3 cells, 0.78-25 μM, 24 h, MTT", "result": "decreased the percentage of viable cells in a concentration-dependent manner"}, {"measurement": "BUN (blood urea nitrogen)", "setting": "[3]; [5]", "result": "30.33 ± 5.02", "unit": "mg/dL"}, {"measurement": "Body weight", "setting": "[3]; [5]", "result": "28.42±1.13^a g"}, {"measurement": "Liver weight", "setting": "[3]; [5]", "result": "4.42±0.47", "unit": "g/100 g body weight"}, {"measurement": "Spleen weight", "setting": "[3]; [5]", "result": "0.35±0.06", "unit": "g/100 g body weight"}, {"measurement": "sGOT (serum glutamic-oxaloacetic transaminase)", "setting": "[3]; [5]", "result": "105.83±22.16", "unit": "U/l"}, {"measurement": "sGPT (serum glutamic-pyruvic transaminase)", "setting": "[3]; [5]", "result": "41.83±8.94", "unit": "U/l"}, {"measurement": "BUN (blood urea nitrogen)", "setting": "[3]; [6]", "result": "26.17 ± 2.42", "unit": "mg/dL"}, {"measurement": "Body weight", "setting": "[3]; [6]", "result": "28.88±1.52^a g"}, {"measurement": "Liver weight", "setting": "[3]; [6]", "result": "4.18±0.33", "unit": "g/100 g body weight"}, {"measurement": "Spleen weight", "setting": "[3]; [6]", "result": "0.31±0.06", "unit": "g/100 g body weight"}, {"measurement": "sGOT (serum glutamic-oxaloacetic transaminase)", "setting": "[3]; [6]", "result": "79.98±26.10", "unit": "U/l"}, {"measurement": "sGPT (serum glutamic-pyruvic transaminase)", "setting": "[3]; [6]", "result": "43.92±16.02", "unit": "U/l"}, {"measurement": "BUN (blood urea nitrogen)", "setting": "[3]; [7]", "result": "28.92 ± 2.20", "unit": "mg/dL"}, {"measurement": "Body weight", "setting": "[3]; [7]", "result": "28.90±0.51^a g"}, {"measurement": "Liver weight", "setting": "[3]; [7]", "result": "4.17±0.26", "unit": "g/100 g body weight"}, {"measurement": "Spleen weight", "setting": "[3]; [7]", "result": "0.37±0.04", "unit": "g/100 g body weight"}, {"measurement": "sGOT (serum glutamic-oxaloacetic transaminase)", "setting": "[3]; [7]", "result": "115.12±15.08", "unit": "U/l"}, {"measurement": "sGPT (serum glutamic-pyruvic transaminase)", "setting": "[3]; [7]", "result": "41.83±10.02", "unit": "U/l"}, {"measurement": "sGPT and sGOT levels vs normal range", "setting": "[3]; 5, 50 and 100 mg/kg i.v. for 7 days", "result": "within the normal value range"}, {"measurement": "histopathology of spleen and liver", "setting": "[3]; 5, 50 and 100 mg/kg, vs vehicle-treated controls, data not shown", "result": "No significant microscopic aberrations"}, {"measurement": "ALB (albumin)", "setting": "[3]; [5]", "result": "1.58 ± 0.38", "unit": "g/dL"}, {"measurement": "LDH (lactate dehydrogenase)", "setting": "[3]; [5]", "result": "298.00±62.22", "unit": "U/l"}, {"measurement": "PRO (total protein)", "setting": "[3]; [5]", "result": "3.68 ± 0.60", "unit": "g/dL"}, {"measurement": "ALB (albumin)", "setting": "[3]; [6]", "result": "1.73 ± 0.26", "unit": "g/dL"}, {"measurement": "LDH (lactate dehydrogenase)", "setting": "[3]; [6]", "result": "244.83±46.99", "unit": "U/l"}, {"measurement": "PRO (total protein)", "setting": "[3]; [6]", "result": "4.06 ± 0.58", "unit": "g/dL"}, {"measurement": "ALB (albumin)", "setting": "[3]; [7]", "result": "1.84 ± 0.13", "unit": "g/dL"}, {"measurement": "LDH (lactate dehydrogenase)", "setting": "[3]; [7]", "result": "270.83±42.09", "unit": "U/l"}, {"measurement": "PRO (total protein)", "setting": "[3]; [7]", "result": "4.77 ± 0.46", "unit": "g/dL"}]}]}
